Here are results for 1 molecule from ChEMBL document CHEMBL4014261, “Design, Synthesis, and Antimicrobial Evaluation of a Novel Bone-Targeting Bisphosphonate-Ciprofloxacin Conjugate for the Treatment of Osteomyelitis Biofilms” (J Med Chem, 2017).

The subject of data set [1] is Staphylococcus aureus. The data set is described as follows: Antibacterial activity against methicillin-sensitive Staphylococcus aureus ATCC 6538 planktonic cells after 24 hrs by microdilution assay. The data set is classed as functional. Conditions: ATCC 6538, 24 h. An outline of the steps:
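Planktonic cells at 1 × 10^5 CFU/mL were exposed to compound, and A580 was read at 0 h and after 24 h at 37 °C with shaking. Controls were medium plus microbes, with 1% (v/v) DMSO where the solvent was used. Relative cell number was calculated against the control. Results were confirmed by subculture in fresh medium (48 h, 37 °C) and plating. Conjugate concentrations were expressed as parent-antibiotic equivalents.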
On the technique in general: Broth dilution looks for growth in wells or tubes with falling amounts of substance.

Data set [2] relates to Staphylococcus aureus. The data set is described as follows: Antibacterial activity against methicillin-resistant Staphylococcus aureus MR4-CIPS planktonic cells after 24 hrs by microdilution assay. The data set is classed as functional. The method, boiled down: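 Broth microdilution: 100 µL of 1 × 10^5 CFU/mL inoculum with graded compound concentrations, read at 580 nm before and after 24 h at 37 °C with shaking to prevent biofilm formation. Relative cell number is taken against medium + microbes controls, with 1% DMSO in the ciprofloxacin control. Growth is confirmed by 48 h subculture in fresh medium and by plating. MIC is expressed as parent-antibiotic equivalents.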

For another data set, the system named is Hydroxyapatite. The data set can be described thus: Binding affinity to Hydroxyapatite at 1.95 to 250 ug/mL up to 24 hrs by spectroscopic analysis. An outline of the steps: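 HA spherules (final 10 mg/mL) in TSB were mixed with compound (final 0.24–250 mg/L). Absorbance at 275 nm was read at 0 h and after 24 h at 37 °C with shaking, and relative compound concentration was derived by comparing the two readings.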

Data set [3] concerns Staphylococcus aureus. The data set is described as follows: Antibacterial activity against methicillin-sensitive Staphylococcus aureus ATCC 6538 planktonic cells at pH 5 after 24 hrs by microdilution method. The data set is classed as functional. As to conditions: ATCC 6538, 24 h. An outline of the steps:
(§1)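 Planktonic ATCC 6538 was tested by microdilution in medium adjusted to pH 5 or pH 7.4 with KOH or HCl, with pH checked by universal indicator. MIC50 was determined at each pH.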

Data set [4] has as its system Staphylococcus aureus. The data set is described as follows: Antibacterial activity against methicillin-sensitive Staphylococcus aureus ATCC 6538 planktonic cells at pH 7.4 after 24 hrs by microdilution method. The data set is classed as functional. Conditions: ATCC 6538, 24 h. The method, boiled down: as §1
The test system of data set [5] is Staphylococcus aureus. The data set is described as follows: Bactericidal activity against methicillin-sensitive Staphylococcus aureus ATCC 6538 planktonic cells assessed as reduction in bacterial growth at 31.25 ug/ml up to 1 hr by time kill assay relative to control. The data set is classed as functional. Further details: scale not given: the % may be the effect or the level left. An outline of the steps: (§2)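 Time-kill per CLSI on planktonic cultures, set up as the microdilution assay: 1 × 10^5 CFU/mL, 37 °C with shaking. A580 is read at 0, 1, 2, 4, 8, 16 and 24 h, and growth is expressed relative to untreated medium + microbes control. Concentrations are parent-antibiotic equivalents.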

For data set [6], the system named is Staphylococcus aureus. The data set can be described thus: Bactericidal activity against methicillin-resistant Staphylococcus aureus MR4-CIPS planktonic cells assessed as reduction in bacterial growth at 7.8 ug/ml after 24 hrs by time kill assay relative to control. Further details: scale not given: the % may be the effect or the level left. The data set is classed as functional. An outline of the steps:
as §2

The subject of data set [7] is Staphylococcus aureus. The data set can be described thus: Antibiofilm activity against Staphylococcus aureus ATCC 6538 assessed as reduction in bacterial adherence to HA at 15.6 to 250 ug/ml pretreated with HA for 24 hrs followed by organism inoculation measured after 24 hrs. The format is functional. The method, boiled down: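 HA spherules (final 10 mg/mL) in TSB were preincubated 24 h at 37 °C with shaking with compound (final 0.12–250 mg/L), then pelleted and the supernatant discarded. They were inoculated with 1 mL S. aureus at 10^5 CFU/mL. A580 was read at 0 and 24 h (37 °C, shaking) against controls without spherules and spherules without compound; spherules were also plated for CFU.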

Data set [8] relates to Staphylococcus aureus. The data set is described as follows: Antibiofilm activity against Staphylococcus aureus ATCC 6538 assessed as CFU counts at 1 ug/mL pretreated with HA for 24 hrs followed by organism inoculation measured after 24 hrs (reference value: 4.5 x 10^10CFU). The format is functional. An outline of the steps: (§3)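 HA discs were soaked 24 h at 37 °C in 2 mL compound solution, with DMSO or phosphate-buffer controls, then rinsed 3× with sterile water. Discs were inoculated with 2 mL of 0.5 McFarland S. aureus ATCC 6538 for biofilm formation. Biofilm CFU were counted after 24 h growth.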

Data set [9] relates to Staphylococcus aureus. The data set is described as follows: Antibiofilm activity against Staphylococcus aureus ATCC 6538 assessed as CFU counts at 10 ug/mL pretreated with HA for 24 hrs followed by organism inoculation measured after 24 hrs (reference value: 4.5 x 10^10CFU). The format is functional. An outline of the steps:
as §3

Data set [10] concerns Staphylococcus aureus. The data set is described as follows: Antibiofilm activity against Staphylococcus aureus ATCC 6538 assessed as CFU counts at 25 ug/mL pretreated with HA for 24 hrs followed by organism inoculation measured after 24 hrs (reference value: 4.5 x 10^10CFU). The data set is classed as functional. An outline of the steps: as §3
Data set [11] concerns Staphylococcus aureus. The data set is described as follows: Antibiofilm activity against Staphylococcus aureus ATCC 6538 assessed as CFU counts at 50 ug/mL pretreated with HA for 24 hrs followed by organism inoculation measured after 24 hrs (reference value: 4.5 x 10^10CFU). The format is functional. The method, boiled down:
as §3

Data set [12] relates to Staphylococcus aureus. The data set is described as follows: Antibiofilm activity against Staphylococcus aureus ATCC 6538 assessed as CFU counts at 400 ug/mL pretreated with HA for 24 hrs followed by organism inoculation measured after 24 hrs (reference value: 4.5 x 10^10CFU). The data set is classed as functional.
The subject of data set [13] is Staphylococcus aureus. The data set is described as follows: Potency index, ratio of ciprofloxacin bactericidal concentration to compound bactericidal concentration for Staphylococcus aureus ATCC 6538. The format is functional.
Data set [14] concerns Aggregatibacter actinomycetemcomitans. The data set can be described thus: Antibiofilm activity against Aggregatibacter actinomycetemcomitans D7S-5 using hydroxyapatite as substrate at >15 ug/mL after 24 hrs. The data set is classed as functional.
Data set [15] shares this test system. The data set can be described thus: Antibiofilm activity against Aggregatibacter actinomycetemcomitans infected in jawbone peri-implant osteomyelitis Sprague-Dawley rat model assessed as reduction in bacterial count in bone at 10 mg/kg, ip single dose measured after 1 week post pharmacotherapy. Further details: scale not given: the % may be the effect or the level left. The format is functional. The method, boiled down:
(§4)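 Rats carried two titanium implants each, preinoculated with A. actinomycetemcomitans D7S-1 biofilm (10^9 CFU), placed bilaterally in palatal bone. One week after surgery, randomized groups received i.p. doses in sterile saline; the negative control was endotoxin-free saline. One week after treatment, 1 cm² peri-implant tissue and bone were homogenized in 0.5% saponin, serially diluted 10-fold and spread-plated on modified TSB (37 °C, 5% CO2, 48 h). Read-out was CFU/g and mean log10 reduction; analysts were blinded.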

The test system is the same in data set [16]. The data set can be described thus: Antibiofilm activity against Aggregatibacter actinomycetemcomitans infected in jawbone peri-implant osteomyelitis Sprague-Dawley rat model assessed as reduction in bacterial count in bone at 0.1 to 1 mg/kg, ip single dose measured after 1 week post pharmacotherapy. The data set is classed as functional, organism-based. The method, boiled down:
as §4

A further data set relates to Rattus norvegicus. The data set can be described thus: Toxicity in jawbone peri-implant osteomyelitis Sprague-Dawley rat model infected with Aggregatibacter actinomycetemcomitans assessed as signs of gross tolerability at 0.3 mg/kg, ip administered 3 times per week measured after 1 week post pharmacotherapy. The format is organism-based. Conditions: in vivo, 168 h. An outline of the steps:
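Rats bearing infected palatal implants received i.p. dosing in sterile saline. They were observed during therapy for cutaneous injection-site reactions, inflammation and gross tolerability issues, and were euthanized one week after pharmacotherapy.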

The subject of data set [17] is Aggregatibacter actinomycetemcomitans. The data set can be described thus: Antibiofilm activity against Aggregatibacter actinomycetemcomitans infected in jawbone peri-implant osteomyelitis Sprague-Dawley rat model assessed as mean CFU count/gram at 10 mg/kg, ip single dose measured after 1 week post pharmacotherapy. The data set is classed as functional, organism-based. An outline of the steps: as §4

Data set [18] concerns Staphylococcus aureus. The data set is described as follows: Bactericidal activity against methicillin-susceptible Staphylococcus aureus ATCC 6538 planktonic cells assessed as reduction in bacterial growth at 15.6 ug/ml after 24 hrs by time kill assay. Also on record: scale not given: the % may be the effect or the level left.

A word on the MIC: it is the lowest concentration that inhibits growth of the organism. As usually defined, the MIC50 is the lowest concentration that inhibits either 50% of growth or 50% of the strains tested, depending on the study. By MIC90 is commonly meant an inhibitory concentration at the 90% level, which refers to growth in some studies and to a panel of isolates in others.

Converted amounts (≈) assume the structure as drawn. The source made the active and inactive calls. The calls are words filed in the database; no cut-off is given here.

Take `O=C(O)c1cn(C2CC2)c2cc(N3CCN(C(=O)Oc4ccc(CC(P(=O)(O)O)P(=O)(O)O)cc4)CC3)c(F)cc2c1=O`: the MIC was determined as 31.2 µg/mL (≈ 48.8 µM) in the data set on Staphylococcus aureus [1] and 15.6 µg/mL (≈ 24.4 µM) against Staphylococcus aureus [2]. For the same molecule, the outcome with Hydroxyapatite, with Staphylococcus aureus [7], in the data set on Staphylococcus aureus [9], in the data set with Staphylococcus aureus [10], with Staphylococcus aureus [11] and in the data set on Staphylococcus aureus [12] was Active. Besides, the outcome in data set [14], in data set [16] and in data set [17] was Active. For the same molecule, the MIC50 against Staphylococcus aureus [3] turned out to be 7.81 µg/mL (≈ 12.2 µM); against Staphylococcus aureus [4], 15.6 µg/mL (≈ 24.4 µM). Besides, the MIC90 in the data set on Staphylococcus aureus [3] and in the data set on Staphylococcus aureus [4] was 31.2 µg/mL (≈ 48.9 µM) each time. Further, the Activity in the data set on Staphylococcus aureus [5] is 100%; with Staphylococcus aureus [6] it was 50%; in the data set with Staphylococcus aureus [8] it was 7.1 ×10¹⁰ CFU; in data set [15], 99%; in the data set with Rattus norvegicus, “Non-Toxic”; in the data set on Staphylococcus aureus [18], 50%. Moreover, the Ratio with Staphylococcus aureus [13] was found to be 20.
